The results in this text go back to ChEMBL document CHEMBL4406846, “Development of novel multipotent compounds modulating endocannabinoid and dopaminergic systems” (Eur J Med Chem, 2019).

Test [1] has as its target T1, Fatty-acid amide hydrolase 1 (Mus musculus, UniProt O08914).
T1 sequence (O08914 whole entry): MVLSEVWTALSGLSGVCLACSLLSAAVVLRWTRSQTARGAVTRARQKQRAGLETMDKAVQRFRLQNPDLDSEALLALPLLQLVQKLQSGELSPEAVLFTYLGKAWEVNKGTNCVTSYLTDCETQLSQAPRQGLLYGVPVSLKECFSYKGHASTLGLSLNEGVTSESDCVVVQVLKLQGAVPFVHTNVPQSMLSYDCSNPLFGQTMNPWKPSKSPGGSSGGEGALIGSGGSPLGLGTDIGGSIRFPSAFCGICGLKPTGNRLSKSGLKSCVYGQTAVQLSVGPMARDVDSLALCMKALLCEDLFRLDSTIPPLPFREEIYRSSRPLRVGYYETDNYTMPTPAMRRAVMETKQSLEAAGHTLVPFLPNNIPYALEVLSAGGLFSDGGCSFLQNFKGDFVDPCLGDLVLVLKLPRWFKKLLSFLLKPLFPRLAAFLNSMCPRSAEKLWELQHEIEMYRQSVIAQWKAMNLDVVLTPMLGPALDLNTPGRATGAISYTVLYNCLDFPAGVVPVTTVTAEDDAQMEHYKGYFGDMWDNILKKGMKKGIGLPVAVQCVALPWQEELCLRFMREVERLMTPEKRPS
As to the kind of experiment: Inhibition of FAAH in mouse brain membranes using [14C]-AEA as substrate incubated for 15 mins by scintillation counting method. The class given is cell membranes.

Test [2] addresses T1, Fatty-acid amide hydrolase 1. In words: Inhibition of FAAH in mouse brain membranes assessed as inhibitory constant using [14C]-AEA as substrate incubated for 15 mins by scintillation counting method. Type of test: cell membranes. The method, boiled down: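 Mouse brain incubated with 10 μM [¹⁴C]AEA at 37 °C for 15 min, pH 9.0, compound added to the medium. Stopped with chloroform/methanol 2:1; [¹⁴C]ethanolamine released into the aqueous phase measured. Mean of at least three experiments.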

Test [3] addresses D(2) dopamine receptor (Homo sapiens, UniProt P14416). In words: Displacement of [3H]-spiperone from human D2 receptor expressed in CHO cells co-expressing Galpha16 incubated for 120 mins by liquid scintillation counting method. The class given is cell-based. In a few lines:
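Membranes from CHO cells expressing hD2 with Gα16; 2 μg protein/well, 0.08 nM [³H]-spiperone final, 23 °C for 120 min. Stopped by rapid filtration on PEI-soaked GF/B filters, bound radioactivity counted; Ki by Cheng-Prusoff; at least three experiments.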
A general note: Displacement assays read how much labelled ligand stays bound in the presence of the test substance.

Test [4] concerns the target D(3) dopamine receptor (Homo sapiens, UniProt P35462). As to the kind of experiment: Displacement of [3H]-spiperone from human D3 receptor expressed in CHO cells co-expressing Galpha16 incubated for 120 mins by liquid scintillation counting method. Type of test: cell-based.
Test [5] has as its target Voltage-gated inwardly rectifying potassium channel KCNH2 (Homo sapiens, UniProt Q12809). As to the kind of experiment: Inhibition of human ERG expressed in HEK293 cells […] by patch clamp assay. Type of test: cell-based. The method, boiled down:
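HEK293 cells stably expressing hERG under a tetracycline-inducible promoter (10 μg/mL tetracycline for 24, 48 or 72 h). Automated patch clamp, tail current; 0.1, 1 and 10 μM in 0.1% DMSO after 3 min vehicle, 5 min exposure. Residual current vs vehicle gives % inhibition; IC50 estimated; at least two cells.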
For orientation: The patch-clamp technique gives a direct electrical read-out from membranes.

Sequence of D(3) dopamine receptor (P35462 whole entry): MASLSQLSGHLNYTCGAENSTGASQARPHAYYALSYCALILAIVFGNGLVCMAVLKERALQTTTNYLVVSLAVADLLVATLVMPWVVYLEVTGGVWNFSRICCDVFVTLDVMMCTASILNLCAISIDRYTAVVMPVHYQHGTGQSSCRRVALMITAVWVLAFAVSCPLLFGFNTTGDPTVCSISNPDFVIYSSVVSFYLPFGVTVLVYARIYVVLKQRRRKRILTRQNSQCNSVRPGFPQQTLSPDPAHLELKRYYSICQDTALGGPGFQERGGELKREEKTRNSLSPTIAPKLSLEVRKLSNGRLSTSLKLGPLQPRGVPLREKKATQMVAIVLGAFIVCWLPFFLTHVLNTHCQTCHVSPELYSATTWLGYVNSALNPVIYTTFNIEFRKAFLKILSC
Sequence of D(2) dopamine receptor (P14416 whole entry): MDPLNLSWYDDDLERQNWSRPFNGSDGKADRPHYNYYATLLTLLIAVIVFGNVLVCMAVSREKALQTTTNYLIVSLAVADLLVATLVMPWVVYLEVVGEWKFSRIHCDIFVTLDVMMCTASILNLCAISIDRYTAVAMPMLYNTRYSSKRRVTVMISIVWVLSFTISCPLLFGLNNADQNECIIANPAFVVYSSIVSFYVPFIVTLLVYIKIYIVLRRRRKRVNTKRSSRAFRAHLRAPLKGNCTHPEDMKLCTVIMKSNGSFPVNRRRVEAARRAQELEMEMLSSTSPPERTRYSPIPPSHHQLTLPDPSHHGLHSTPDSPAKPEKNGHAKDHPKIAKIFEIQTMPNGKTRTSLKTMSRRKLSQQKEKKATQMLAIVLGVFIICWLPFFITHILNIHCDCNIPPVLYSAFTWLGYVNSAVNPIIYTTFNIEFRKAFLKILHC
Sequence of Voltage-gated inwardly rectifying potassium channel KCNH2 (Q12809 whole entry): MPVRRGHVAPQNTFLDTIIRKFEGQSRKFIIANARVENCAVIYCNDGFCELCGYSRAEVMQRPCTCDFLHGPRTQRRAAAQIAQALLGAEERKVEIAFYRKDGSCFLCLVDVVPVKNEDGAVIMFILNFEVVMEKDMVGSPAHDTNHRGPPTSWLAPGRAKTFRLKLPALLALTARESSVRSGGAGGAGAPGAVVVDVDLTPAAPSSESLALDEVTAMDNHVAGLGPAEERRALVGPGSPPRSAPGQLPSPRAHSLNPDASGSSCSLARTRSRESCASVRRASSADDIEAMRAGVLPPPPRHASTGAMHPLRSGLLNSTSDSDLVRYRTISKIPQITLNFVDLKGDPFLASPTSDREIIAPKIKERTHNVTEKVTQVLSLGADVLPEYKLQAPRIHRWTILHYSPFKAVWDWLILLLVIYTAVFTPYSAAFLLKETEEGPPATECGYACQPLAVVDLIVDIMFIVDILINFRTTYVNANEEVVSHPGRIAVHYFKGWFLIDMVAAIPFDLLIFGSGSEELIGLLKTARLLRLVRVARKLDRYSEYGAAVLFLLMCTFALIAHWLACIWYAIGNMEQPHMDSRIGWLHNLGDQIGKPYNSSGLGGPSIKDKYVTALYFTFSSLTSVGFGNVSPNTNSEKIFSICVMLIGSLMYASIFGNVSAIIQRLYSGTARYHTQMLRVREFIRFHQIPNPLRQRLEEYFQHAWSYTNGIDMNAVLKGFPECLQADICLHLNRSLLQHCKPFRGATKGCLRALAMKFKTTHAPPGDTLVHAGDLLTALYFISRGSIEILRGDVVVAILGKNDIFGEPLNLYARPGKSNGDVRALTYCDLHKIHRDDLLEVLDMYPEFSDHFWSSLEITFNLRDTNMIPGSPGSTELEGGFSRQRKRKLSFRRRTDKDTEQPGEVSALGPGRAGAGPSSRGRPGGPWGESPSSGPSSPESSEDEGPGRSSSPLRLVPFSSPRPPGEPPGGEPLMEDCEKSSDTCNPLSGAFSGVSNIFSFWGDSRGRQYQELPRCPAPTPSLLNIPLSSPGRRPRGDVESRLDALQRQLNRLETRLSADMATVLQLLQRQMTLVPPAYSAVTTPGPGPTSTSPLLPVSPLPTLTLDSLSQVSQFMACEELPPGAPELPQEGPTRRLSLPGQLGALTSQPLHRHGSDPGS

A word on the IC50: it is the midpoint of a concentration-inhibition curve. A lower IC50 goes with higher potency. By Ki is commonly meant the dissociation constant of the complex between target and ligand, obtained from inhibition or displacement. Consider `Cn1c(C(N)=O)ccc1-c1cccc(OC(=O)NCCN2CCN(c3ccccc3)CC2)c1`, for which the half-maximal inhibitory concentration (IC50) in test [1] amounted to 791 nM; in test [5] it was 6400 nM. In addition, the Ki was 203 nM in test [2], 56 nM in test [3] and 76 nM in test [4].

For the molecule `Cc1cc(C(N)=O)c(-c2cccc(OC(=O)NCCCN3CCN(c4ccccc4)CC3)c2)o1`, the figures for the IC50 in test [1] and in test [5] were 62 nM and 1100 nM, respectively. The Ki was 16 nM in test [2], 29 nM in test [3] and 19 nM in test [4].

The molecule `NC(=O)c1cn(-c2cccc(OC(=O)NCCN3CCN(c4ccccc4)CC3)c2)nn1` came in with an IC50 in test [1] of 757 nM. Also, the Ki in test [2] was 194 nM.

`Cc1cc(C(N)=O)c(-c2cccc(OC(=O)NCCN3CCN(c4ccccc4)CC3)c2)[nH]1` returned an IC50 in test [1] of 195 nM. The Ki in test [2] was 50 nM.

Turning to `NC(=O)c1ccn(-c2cccc(OC(=O)NCCCN3CCN(c4ccccc4)CC3)c2)c1`, the IC50 in test [1] was 94 nM; in test [5] it was 3500 nM. Besides, the figures for the Ki in test [2], in test [3] and in test [4] were 25 nM, 66 nM and 34 nM, respectively.
